Source: ChEMBL document CHEMBL1124260, “Synthesis and antitumor activity of quaternary ellipticine glycosides, a series of novel and highly active antitumor agents” (1988)

Key:
Mus musculus [1] = assay: Number of survivors out of 6 ip implanted L1210 leukemia in mouse after ip administration of 20 mg/kg after 80 days; type: functional; conditions: route intraperitoneal
How it was run: (§1)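 Female BDF1 mice implanted ip with ascitic fluid holding 10^5 L1210 cells. Saline-dissolved drug given ip daily on days 1-5, starting 24 h after implant. Six mice per dose group, followed 80 days. Survivors/total counted at day 80; ILS % from mean survival time vs controls.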

Mus musculus [2] = assay: Number of survivors out of 6 ip implanted L1210 leukemia in mouse after ip administration of 40 mg/kg after 80 days; type: functional; conditions: route intraperitoneal; how it was run: as §1
Mus musculus [3] = assay: Number of survivors out of 6 ip implanted L1210 leukemia in mouse after ip administration of 80 mg/kg after 80 days; type: functional; conditions: route intraperitoneal; how it was run: as §1
Mus musculus [4] = assay: Antitumor activity against ip implanted L1210 leukemia in mouse after ip administration of 1.25 mg/kg for 5 days expressed as increase in mean life span; type: functional; conditions: 120 h, route intraperitoneal
How it was run: (§2)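 Drug was dissolved in 0.9% NaCl, diluted just before use and given ip once daily for 5 consecutive days, starting 24 h after transplant. ILS % = mean survival time of treated vs control mice, observed for 80 days.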

Mus musculus [5] = assay: Number of survivors out of 6 ip implanted P388 leukemia in mouse after ip administration of 10 mg/kg after 80 days; type: functional; conditions: route intraperitoneal
How it was run: (§3)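 P388 leukemia, 10^6 ascitic cells implanted ip in female BDF1 mice. Drug in saline given ip for 5 consecutive days from 24 h after transplant. Groups of six per dose level. Survivors/total recorded at the 80-day end of observation; ILS % from treated/control mean survival time.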

Mus musculus [6] = assay: Number of survivors out of 6 ip implanted P388 leukemia in mouse after ip administration of 20 mg/kg after 80 days; type: functional; conditions: route intraperitoneal; how it was run: as §3
Mus musculus [7] = assay: Number of survivors out of 6 ip implanted P388 leukemia in mouse after ip administration of 40 mg/kg after 80 days; type: functional; conditions: route intraperitoneal; how it was run: as §3
Mus musculus [8] = assay: Number of survivors out of 6 ip implanted P388 leukemia in mouse after ip administration of 80 mg/kg after 80 days; type: functional; conditions: route intraperitoneal; how it was run: as §3
Mus musculus [9] = assay: Antitumor activity against ip implanted L1210 leukemia in mouse after ip administration of 10 mg/kg for 5 days expressed as increase in mean life span; type: functional; conditions: Mus musculus, L1210, ip, 120 h, route intraperitoneal; how it was run: as §2
Mus musculus [10] = assay: Antitumor activity against ip implanted L1210 leukemia in mouse after ip administration of 20 mg/kg for 5 days expressed as increase in mean life span; type: functional; conditions: 120 h, route intraperitoneal; how it was run: as §2
Mus musculus [11] = assay: Antitumor activity against ip implanted L1210 leukemia in mouse after ip administration of 30 mg/kg for 5 days expressed as increase in mean life span; type: functional; conditions: route intraperitoneal, 30 mg/kg; how it was run: as §2
Mus musculus [12] = assay: Antitumor activity against ip implanted L1210 leukemia in mouse after ip administration of 40 mg/kg for 5 days expressed as increase in mean life span; type: functional; conditions: 120 h, route intraperitoneal; how it was run: as §2
Mus musculus [13] = assay: Antitumor activity against ip implanted L1210 leukemia in mouse after ip administration of 5 mg/kg for 5 days expressed as increase in mean life span; type: functional; conditions: Mus musculus, L1210, ip, 120 h, route intraperitoneal; how it was run: as §2
Mus musculus [14] = assay: Antitumor activity against ip implanted P388 leukemia in mouse after ip administration of 1.25 mg/kg for 5 days expressed as increase in mean life span; type: functional; conditions: 120 h, route intraperitoneal
How it was run: (§4)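 Saline-dissolved drug was given ip daily for 5 consecutive days, beginning 24 h post-transplant. ILS % was calculated from treated vs control mean survival time over an 80-day observation period.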

Mus musculus [15] = assay: Antitumor activity against ip implanted P388 leukemia in mouse after ip administration of 10 mg/kg for 5 days expressed as increase in mean life span; type: functional; conditions: 120 h, route intraperitoneal; how it was run: as §4
Mus musculus [16] = assay: Antitumor activity against ip implanted P388 leukemia in mouse after ip administration of 20 mg/kg for 5 days expressed as increase in mean life span; type: functional; conditions: 120 h, route intraperitoneal; how it was run: as §4
Mus musculus [17] = assay: Antitumor activity against ip implanted P388 leukemia in mouse after ip administration of 40 mg/kg for 5 days expressed as increase in mean life span; type: functional; conditions: 120 h, route intraperitoneal; how it was run: as §4
Mus musculus [18] = assay: Antitumor activity against ip implanted P388 leukemia in mouse after ip administration of 5 mg/kg for 5 days expressed as increase in mean life span; type: functional; conditions: 120 h, route intraperitoneal; how it was run: as §4
Mus musculus [19] = assay: Antitumor activity against ip implanted P388 leukemia in mouse after ip administration of 80 mg/kg for 5 days expressed as increase in mean life span; type: functional; conditions: 120 h, route intraperitoneal; how it was run: as §4
Mus musculus [20] = assay: Number of survivors out of 6 ip implanted L1210 leukemia mouse, tested after 80 days at 30 mg/kg; type: functional; conditions: route intraperitoneal, 30 mg/kg; how it was run: as §1
Mus musculus [21] = assay: Inhibition of sc implanted syngeneic colon 38 carcinoma by ip administration at 30 mg/kg on 1, 3, 5, 7, 9 days measured as inhibition ratio; type: functional; conditions: route intraperitoneal
How it was run: (§5)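 Tumor homogenate (70 mg) implanted into the axillary region of female BDF1 mice. Drug dissolved in 0.9% NaCl and diluted with saline just before use, then given ip on days 1, 3, 5, 7 and 9. Tumor length and width were measured by caliper on day 20 after inoculation and converted to estimated weight. Result reported as treated vs control tumor weight, T/C %.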

Mus musculus [22] = assay: Inhibition of sc implanted syngeneic colon 38 carcinoma by ip administration at 40 mg/kg on 1, 3, 5, 7, 9 days measured as inhibition ratio; type: functional; conditions: route subcutaneous; how it was run: as §5
Mus musculus [23] = assay: Inhibition of sc implanted syngeneic colon 38 carcinoma by ip administration at 60 mg/kg on 1, 3, 5, 7, 9 days measured as inhibition ratio; type: functional; conditions: route subcutaneous; how it was run: as §5
Mus musculus [24] = assay: Inhibition of sc implanted syngeneic colon 38 carcinoma by ip administration at 80 mg/kg on 1, 3, 5, 7, 9 days measured as inhibition ratio; type: functional; conditions: route subcutaneous; how it was run: as §5
Mus musculus [25] = assay: Effect on ip implanted syngeneic B16 melanoma by ip administration of 20 mg/kg for 9 days measured as increase in mean life span; conditions: 216 h
Mus musculus [26] = assay: Effect on ip implanted syngeneic B16 melanoma by ip administration of 30 mg/kg for 9 days measured as increase in mean life span; conditions: 216 h
Mus musculus [27] = assay: Effect on ip implanted syngeneic B16 melanoma by ip administration for 9 days at 5 mg/kg was measured as increase in mean life span; conditions: 216 h
Mus musculus [28] = assay: Effect on ip implanted syngeneic B16 melanoma by ip administration for 9 days at 10 mg/kg was measured as increase in mean life span; conditions: 216 h
Mus musculus [29] = assay: Antitumor activity against ip implanted P388 leukemia in mouse after iv administration of 4 mg/kg for 5 days expressed as increase in mean life span; conditions: 120 h
Mus musculus [30] = assay: Antitumor activity against ip implanted P388 leukemia in mouse after iv administration of 8 mg/kg for 5 days expressed as increase in mean life span; conditions: 120 h
Mus musculus [31] = assay: Antitumor activity against ip implanted L1210 leukemia in mouse after iv administration of 4 mg/kg for 5 days expressed as increase in mean life span; conditions: 120 h
Mus musculus [32] = assay: Antitumor activity against ip implanted L1210 leukemia in mouse after iv administration of 2 mg/kg for 5 days expressed as increase in mean life span; conditions: 120 h
Mus musculus [33] = assay: Number of survivors out of 6 ip implanted P388 leukemia in mouse after ip administration of 2.5 mg/kg after 80 days; type: functional; conditions: route intraperitoneal; how it was run: as §3
Mus musculus [34] = assay: Antitumor activity against ip implanted L1210 leukemia in mouse after ip administration of 2.5 mg/kg for 5 days expressed as increase in mean life span; type: functional; conditions: 120 h, route intraperitoneal; how it was run: as §2
Mus musculus [35] = assay: Antitumor activity against ip implanted P388 leukemia in mouse after ip administration of 2.5 mg/kg for 5 days expressed as increase in mean life span; type: functional; conditions: 120 h, route intraperitoneal; how it was run: as §4
Mus musculus [36] = assay: Inhibition of sc implanted syngeneic colon 38 carcinoma by ip administration at 2.5 mg/kg on 1, 3, 5, 7, 9 days measured as inhibition ratio; type: functional; conditions: route subcutaneous; how it was run: as §5
Mus musculus [37] = assay: Effect on ip implanted syngeneic B16 melanoma by ip administration for 9 days at 2.5 mg/kg was measured as increase in mean life span; conditions: 216 h
Mus musculus [38] = assay: Antitumor activity against ip implanted P388 leukemia in mouse after iv administration of 2.5 mg/kg for 5 days expressed as increase in mean life span; conditions: 120 h
Mus musculus [39] = assay: Antitumor activity against ip implanted L1210 leukemia in mouse after iv administration of 2.5 mg/kg for 5 days expressed as increase in mean life span; conditions: 120 h
Mus musculus [40] = assay: Antitumor activity against ip implanted L1210 leukemia in mouse after ip administration of 120 mg/kg for 5 days expressed as increase in mean life span; type: functional; conditions: 120 h, route intraperitoneal; how it was run: as §2
Mus musculus [41] = assay: Antitumor activity against ip implanted syngeneic P388 leukemia in mouse after ip administration of 60 mg/kg for 5 days expressed as increase in mean life span; type: functional; conditions: 120 h, route intraperitoneal; how it was run: as §4

Compound: Cc1c2cc[n+]([C@H]3O[C@@H](C)[C@@H](O)[C@@H](O)[C@@H]3O)cc2c(C)c2c1[nH]c1ccc(O)cc12.[Br-] (stereo in doubt; 56)
- Cures (Mus musculus [1]): 1
- Cures (Mus musculus [2]): 4
- Cures (Mus musculus [3]): 6
- ILS at 1.25 mg/kg (Mus musculus [4]): 56%
- Cures (Mus musculus [5]): 2
- Cures (Mus musculus [6]): 5
- Cures (Mus musculus [7]): 6
- Cures (Mus musculus [8]): 4
- ILS at 10 mg/kg (Mus musculus [9]): 107%
- ILS at 20 mg/kg (Mus musculus [10]): > 248%
- ILS (Mus musculus [11]): >693%
- ILS at 40 mg/kg (Mus musculus [12]): > 712%
- ILS at 5 mg/kg (Mus musculus [13]): 67%
- ILS at 1.25 mg/kg (Mus musculus [14]): 85%
- ILS at 10 mg/kg (Mus musculus [15]): > 341%
- ILS at 20 mg/kg (Mus musculus [16]): > 677%
- ILS at 40 mg/kg (Mus musculus [17]): > 789%
- ILS at 5 mg/kg (Mus musculus [18]): 109%
- ILS at 80 mg/kg (Mus musculus [19]): > 513%
- Cures (Mus musculus [20]): 4
- T/C (Mus musculus [21]): 52%
- T/C (Mus musculus [22]): 19%
- T/C (Mus musculus [23]): 3%
- T/C (Mus musculus [24]): 2%
- ILS at 20 mg/kg (Mus musculus [25]): 81%
- ILS at 30 mg/kg (Mus musculus [26]): 58%
- ILS at 5 mg/kg (Mus musculus [27]): 50%
- ILS at 10 mg/kg (Mus musculus [28]): 62%
- ILS at 4 mg/kg (Mus musculus [29]): 63%
- ILS at 8 mg/kg (Mus musculus [30]): 76%
- ILS at 4 mg/kg (Mus musculus [31]): 38%
- ILS at 2 mg/kg (Mus musculus [32]): 9%

Compound: COc1cccc2c1C(=O)c1c(O)c3c(c(O)c1C2=O)C[C@@](O)(C(=O)CO)C[C@@H]3O[C@H]1C[C@H](N)[C@H](O)[C@H](C)O1 [DOXORUBICIN]
- Cures (Mus musculus [33]): 5
- ILS at 2.5 mg/kg (Mus musculus [34]): 90%
- ILS at 2.5 mg/kg (Mus musculus [35]): > 675%
- T/C (Mus musculus [36]): 31%
- ILS at 2.5 mg/kg (Mus musculus [37]): > 257%
- ILS at 2.5 mg/kg (Mus musculus [38]): 65%
- ILS at 2.5 mg/kg (Mus musculus [39]): 30%

Compound: Cc1c2ccncc2c(C)c2c1[nH]c1ccccc12 [ELLIPTECINE]
- ILS at 120 mg/kg (Mus musculus [40]): 128%
- ILS at 60 mg/kg (Mus musculus [41]): 139%
